Laboratory results taken from ChEMBL document CHEMBL1134066, “A new structural class of selective and non-covalent inhibitors of the chymotrypsin-like activity of the 20S proteasome” (Bioorg Med Chem Lett, 2001).

Species on record: Homo sapiens
Test: In vitro inhibitory concentration against Chymotrypsin-like activity of the purified human placenta 20S Proteasome
Type: functional
How it was run: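 Purified human placenta 20S proteasome; chymotrypsin-like activity measured by cleavage of the fluorogenic substrate Suc-Leu-Val-Tyr-AMC (AMC release). Trypsin-like (Boc-Leu-Arg-Arg-AMC) and post-glutamyl-peptide hydrolytic-like (Z-Leu-Leu-Glu-AMC) substrates were used for the parallel selectivity assays.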

IC50 [µM] | Structure (SMILES)
72 | COc1ccc(CN[C@@H](C(=O)N[C@H](C(=O)NCc2ccccc2O)C(C)C)[C@H](O)[C@H](Cc2ccccc2)NC(=O)[C@@H](NC(=O)OCc2ccccc2)C(C)(C)C)cc1
70 | COc1ccc(CN[C@@H](C(=O)N[C@H](C(=O)NCc2ccc(OC)cc2O)C(C)C)[C@H](O)[C@H](Cc2ccccc2)NC(=O)[C@@H](N)C(C)(C)C)cc1
0.5 | COc1ccc(CN[C@@H](C(=O)N[C@H](C(=O)NCc2ccc(OC)cc2O)C(C)C)[C@H](O)[C@H](Cc2ccccc2)NC(=O)[C@@H](NC(=O)OCc2cccc(C)c2)C(C)(C)C)cc1
2 | COc1ccc(CN[C@@H](C(=O)N[C@H](C(=O)NCc2ccc(OC)cc2O)C(C)C)[C@H](O)[C@H](Cc2ccccc2)NC(=O)[C@@H](NC(=O)OCc2cccc3ccccc23)C(C)(C)C)cc1
0.1 | COc1ccc(CN[C@@H](C(=O)N[C@H](C(=O)NCc2ccc(OC)cc2O)C(C)C)[C@H](O)[C@H](Cc2ccccc2)NC(=O)[C@@H](NC(=O)Cc2cccc3ccccc23)C(C)(C)C)cc1
27 | COc1ccc(CN[C@@H](C(=O)N[C@H](C(=O)NCc2ccc(OC)cc2O)C(C)C)[C@H](O)[C@H](Cc2ccccc2)NC(=O)[C@@H](NC(=O)OC(C)(C)C)C(C)(C)C)cc1
3.3 | COc1ccc(CN[C@@H](C(=O)N[C@H](C(=O)NCc2ccc(OC)cc2O)C(C)C)[C@H](O)[C@H](Cc2ccccc2)NC(=O)[C@@H](NC(=O)OCc2ccccc2)C(C)C)cc1
1.1 | COc1ccc(CN[C@@H](C(=O)N[C@H](C(=O)NCc2ccc(OC)cc2O)C(C)C)[C@H](O)[C@H](Cc2ccccc2)NC(=O)[C@@H](NC(=O)OCc2cc(C)cc(C)c2)C(C)(C)C)cc1
0.6 | COc1ccc(CN[C@@H](C(=O)N[C@H](C(=O)NCc2ccc(OC)cc2O)C(C)C)[C@H](O)[C@H](Cc2ccccc2)NC(=O)[C@@H](NC(=O)OCc2cccc(N)c2)C(C)(C)C)cc1
0.9 | COc1ccc(CN[C@@H](C(=O)N[C@H](C(=O)NCc2ccc(OC)cc2O)C(C)C)[C@H](O)[C@H](Cc2ccccc2)NC(=O)[C@@H](NC(=O)OCc2ccccc2)C(C)(C)C)cc1
> 20 | COc1ccc(CN[C@@H](C(=O)N[C@H](C(=O)NCc2ccc(OC)cc2OC)C(C)C)[C@H](O)[C@H](Cc2ccccc2)NC(=O)[C@@H](NC(=O)OCc2ccccc2)C(C)C)cc1
0.6 | COc1ccc(CN[C@@H](C(=O)N[C@H](C(=O)NCc2ccc(OC)cc2O)C(C)C)[C@H](O)[C@H](Cc2ccccc2)NC(=O)[C@@H](NC(=O)CCc2cccc(N)c2)C(C)(C)C)cc1
